Our source for the fold change (FC) and Activity values is ChEMBL document CHEMBL4145619, “Computer-Assisted Discovery of Retinoid X Receptor Modulating Natural Products and Isofunctional Mimetics” (J Med Chem, 2018).

Common to all, as to format: cell-based
The target in assay [1] is T1, Retinoic acid receptor RXR-beta (Homo sapiens) (UniProt P28702).
T1 sequence (whole entry): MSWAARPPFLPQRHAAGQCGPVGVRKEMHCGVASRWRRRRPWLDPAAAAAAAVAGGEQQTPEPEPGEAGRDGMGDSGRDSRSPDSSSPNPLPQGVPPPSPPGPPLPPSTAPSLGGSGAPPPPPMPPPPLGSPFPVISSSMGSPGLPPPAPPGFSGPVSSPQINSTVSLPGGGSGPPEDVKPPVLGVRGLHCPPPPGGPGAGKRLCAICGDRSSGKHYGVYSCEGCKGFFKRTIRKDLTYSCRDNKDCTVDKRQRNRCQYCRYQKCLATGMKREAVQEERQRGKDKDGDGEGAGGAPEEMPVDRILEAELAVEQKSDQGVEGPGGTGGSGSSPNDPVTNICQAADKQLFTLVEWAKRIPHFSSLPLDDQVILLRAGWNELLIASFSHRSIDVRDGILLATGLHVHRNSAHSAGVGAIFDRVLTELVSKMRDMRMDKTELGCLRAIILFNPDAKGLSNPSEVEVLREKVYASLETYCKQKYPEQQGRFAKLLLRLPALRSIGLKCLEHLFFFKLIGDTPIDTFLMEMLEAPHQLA
The experiment in a line: Transactivation of human Gal4-fused RXRbeta LBD expressed in HEK293T cells after 12 to 14 hrs by dual-glo luciferase assay relative to bexarotene.

Assay [2] concerns the target T2, Retinoic acid receptor RXR-gamma (Homo sapiens) (UniProt P48443).
T2 sequence (whole entry): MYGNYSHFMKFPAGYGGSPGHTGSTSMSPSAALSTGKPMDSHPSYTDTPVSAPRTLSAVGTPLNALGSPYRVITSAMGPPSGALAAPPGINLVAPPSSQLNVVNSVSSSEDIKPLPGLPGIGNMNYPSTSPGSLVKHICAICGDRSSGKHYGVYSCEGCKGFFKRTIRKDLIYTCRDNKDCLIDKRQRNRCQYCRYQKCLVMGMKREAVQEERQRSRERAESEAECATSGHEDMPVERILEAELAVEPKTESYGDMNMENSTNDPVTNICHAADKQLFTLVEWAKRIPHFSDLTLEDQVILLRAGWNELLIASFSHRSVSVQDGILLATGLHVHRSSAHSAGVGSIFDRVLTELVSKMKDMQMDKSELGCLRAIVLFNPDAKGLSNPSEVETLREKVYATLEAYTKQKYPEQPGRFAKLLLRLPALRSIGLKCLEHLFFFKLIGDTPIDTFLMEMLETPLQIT
The experiment in a line: Transactivation of human Gal4-fused RXRgamma LBD expressed in HEK293T cells after 12 to 14 hrs by dual-glo luciferase assay relative to bexarotene.

Assay [3] concerns the target T3, Retinoic acid receptor alpha (Homo sapiens) (UniProt P10276).
T3 sequence (whole entry): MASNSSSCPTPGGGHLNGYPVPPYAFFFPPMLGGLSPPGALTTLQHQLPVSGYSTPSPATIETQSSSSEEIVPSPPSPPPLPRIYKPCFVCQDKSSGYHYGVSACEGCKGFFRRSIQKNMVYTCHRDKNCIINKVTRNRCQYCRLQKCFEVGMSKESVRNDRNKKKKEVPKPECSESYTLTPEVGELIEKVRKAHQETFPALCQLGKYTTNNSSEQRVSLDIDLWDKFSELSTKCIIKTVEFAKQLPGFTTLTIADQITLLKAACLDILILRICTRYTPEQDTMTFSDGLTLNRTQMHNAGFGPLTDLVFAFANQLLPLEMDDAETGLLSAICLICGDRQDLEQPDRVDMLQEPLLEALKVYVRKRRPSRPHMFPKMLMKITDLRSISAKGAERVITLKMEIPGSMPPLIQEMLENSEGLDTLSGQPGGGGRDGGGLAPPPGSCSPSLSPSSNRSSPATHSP
Kind of assay: Transactivation of human Gal4-fused RARalpha LBD expressed in HEK293T cells at 30 uM after 12 to 14 hrs by dual-glo luciferase assay. A digest of the protocol:
(§1)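 Single-concentration selectivity profiling in Gal4-hybrid reporter gene assays in HEK293T cells. Each nuclear receptor construct (RAR, PPAR, LXR, FXR, CAR, VDR, PXR, RXR) was tested at 30 μM.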

The target in assay [4] is T4, Oxysterols receptor LXR-beta (Homo sapiens) (UniProt P55055).
T4 sequence (whole entry): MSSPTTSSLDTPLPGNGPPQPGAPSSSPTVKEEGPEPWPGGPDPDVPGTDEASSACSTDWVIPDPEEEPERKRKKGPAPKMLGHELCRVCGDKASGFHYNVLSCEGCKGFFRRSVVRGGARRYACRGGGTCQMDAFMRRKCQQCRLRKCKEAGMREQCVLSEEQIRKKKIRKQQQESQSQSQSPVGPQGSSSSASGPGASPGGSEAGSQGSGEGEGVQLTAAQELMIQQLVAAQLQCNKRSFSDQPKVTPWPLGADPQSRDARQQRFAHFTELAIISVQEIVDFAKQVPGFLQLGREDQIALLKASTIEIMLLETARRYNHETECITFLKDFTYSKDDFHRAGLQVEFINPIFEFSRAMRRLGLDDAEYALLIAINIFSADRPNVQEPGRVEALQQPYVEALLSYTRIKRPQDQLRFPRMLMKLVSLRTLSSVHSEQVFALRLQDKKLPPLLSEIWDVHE
Kind of assay: Transactivation of human Gal4-fused LXRbeta LBD expressed in HEK293T cells at 30 uM after 12 to 14 hrs by dual-glo luciferase assay. The method, boiled down:
as §1

Assay [5] addresses T5, Vitamin D3 receptor (Homo sapiens) (UniProt P11473).
T5 sequence (whole entry): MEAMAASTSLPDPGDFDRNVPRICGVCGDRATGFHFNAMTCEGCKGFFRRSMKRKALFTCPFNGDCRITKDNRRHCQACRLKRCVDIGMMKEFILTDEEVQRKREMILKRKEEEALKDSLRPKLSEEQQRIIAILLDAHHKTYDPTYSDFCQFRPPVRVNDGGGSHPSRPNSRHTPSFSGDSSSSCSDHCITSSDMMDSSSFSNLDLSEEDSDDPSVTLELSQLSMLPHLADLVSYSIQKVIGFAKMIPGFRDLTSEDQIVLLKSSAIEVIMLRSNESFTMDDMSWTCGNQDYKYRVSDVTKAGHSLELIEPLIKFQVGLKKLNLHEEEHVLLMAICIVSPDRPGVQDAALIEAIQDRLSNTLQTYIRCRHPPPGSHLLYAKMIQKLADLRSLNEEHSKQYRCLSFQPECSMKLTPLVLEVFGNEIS
Kind of assay: Transactivation of human Gal4-fused VDR LBD expressed in HEK293T cells at 30 uM after 12 to 14 hrs by dual-glo luciferase assay. The method, boiled down: as §1

Assay [6] addresses Retinoid X receptor (Homo sapiens) (UniProt P28702+P48443+P19793). Kind of assay: Transactivation of RXR in human HepG2 cells assessed as induction of apoE mRNA expression at 30 uM after 8 hrs by qRT-PCR analysis. A digest of the protocol:
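HepG2 cells were treated and ABCA1 or ApoE mRNA levels measured. Results are given as mean fold induction versus 0.1% DMSO vehicle ± SEM, n = 3. Significance was set at p < 0.05, 0.01 or 0.001.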
(In qPCR the cycle at which signal appears reflects the starting amount.)

Activity calls are given as the source filed them. The calls are words filed in the database; no cut-off is given here.

Sequence of Retinoid X receptor (Homo sapiens) (P19793 whole entry, looked up, one chain of several): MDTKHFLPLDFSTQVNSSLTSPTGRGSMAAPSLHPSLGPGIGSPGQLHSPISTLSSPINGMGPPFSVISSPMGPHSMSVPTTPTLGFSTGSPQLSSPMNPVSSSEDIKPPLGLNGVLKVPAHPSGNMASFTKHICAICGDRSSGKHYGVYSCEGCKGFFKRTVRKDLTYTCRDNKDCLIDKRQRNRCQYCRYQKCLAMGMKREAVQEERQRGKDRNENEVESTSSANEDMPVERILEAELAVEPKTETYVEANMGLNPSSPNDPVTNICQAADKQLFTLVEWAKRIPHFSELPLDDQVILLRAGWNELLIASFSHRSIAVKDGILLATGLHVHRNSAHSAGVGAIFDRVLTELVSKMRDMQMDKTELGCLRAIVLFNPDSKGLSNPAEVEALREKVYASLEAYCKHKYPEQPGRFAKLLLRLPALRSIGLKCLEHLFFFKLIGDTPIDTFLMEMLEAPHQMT

For the molecule `CC1=C2[C@H](/C=C(\C)C(=O)O)CC[C@@H](C)[C@H]2CC1` [VALERENIC ACID], the fold change (FC) came to 69 in assay [1] and 4 in assay [2]. For the same molecule, the result in assay [3], in assay [4] and in assay [5] was inactive. Also, the result in assay [6] was Active.
